The nature of assay [1]: Cytotoxicity against […] HII4E cells after 48 hrs by MTT assay. The assay is classed as cell-based. The procedure, abridged:
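Adherent […] hepatoma cells attached 24 h in 96-well plates, then exposed to compound 24 h. H2O2 positive control, DMSO negative control. At 48 h of culture, MTT added (0.5 mg/mL final) for 3 h. Cells washed, formazan dissolved in DMSO with 20 min shaking at room temperature. Absorbance read at 550 nm, 620 nm reference.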
On the technique in general: Tetrazolium assays rely on reduction of a dye to a coloured formazan, in cell work by metabolically active cells.

The nature of assay [2]: Antifungal activity against Penicillium aurantiogriseum ATCC 16025 after 24 to 48 hrs by paper disk diffusion assay. The assay is classed as functional. The method in brief: (§1)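 Fungal disk diffusion per CLSI. Overnight cultures spread on potato dextrose agar. 6.4 mm paper disks each loaded with 300 μg substance in 15 μL DMSO. Actidione and amphotericin B positive controls, DMSO negative control. Incubated 25 °C for 24–48 h. Inhibition-zone diameter averaged over two replicates, scored by diameter ranges.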
In general terms: In agar diffusion tests the substance spreads into inoculated agar from a disc or well.

Assay [3] deals with Salmonella enteritidis. In words: Antibacterial activity against Salmonella enteritidis ATCC 13076 after 24 hrs by paper disk diffusion assay. The assay is classed as functional, Salmonella enterica subsp. enterica serovar Enteritidis. The procedure, abridged:
(§2)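 Disk diffusion per CLSI. Overnight bacterial cultures spread on nutrient agar. 6.4 mm paper disks each loaded with 300 μg substance in 15 μL DMSO. Chloramphenicol positive control, DMSO negative control. Incubated 37 °C, 24 h. Nearest inhibition-zone diameter measured, averaged over two replicates. Scored –(<12 mm) to +++++ (≥26 mm).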

For assay [4], the system named is Enterococcus faecalis. In words: Antibacterial activity against Enterococcus faecalis ATCC 7080 after 24 hrs by paper disk diffusion assay. The assay is classed as functional. The procedure, abridged:
as §2

For assay [5], the system named is Listeria monocytogenes. In words: Antibacterial activity against Listeria monocytogenes ATCC 19115 after 24 hrs by paper disk diffusion assay. In kind it is functional. The procedure, abridged:
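Disk diffusion per CLSI, overnight culture spread on tryptone soya agar. 6.4 mm paper disks each loaded with 300 μg substance in 15 μL DMSO. Chloramphenicol positive control, DMSO negative control. Incubated 37 °C, 24 h. Inhibition-zone diameter measured, averaged over two replicates, and scored by diameter ranges.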

In assay [6] the test system is Staphylococcus aureus. In words: Antibacterial activity against Staphylococcus aureus ATCC 6538 after 24 hrs by paper disk diffusion assay. In kind it is functional. The method in brief:
as §2

In assay [7] the test system is Bacillus cereus. The experiment in a line: Antibacterial activity against Bacillus cereus ATCC 11778 after 24 hrs by paper disk diffusion assay. The assay is classed as functional. The procedure, abridged:
as §2

Assay [8] has as its system Bacillus subtilis. In words: Antibacterial activity against Bacillus subtilis ATCC 6633 after 24 hrs by paper disk diffusion assay. In kind it is functional. The method in brief:
as §2

Assay [9] concerns Aspergillus niger. In words: Antifungal activity against Aspergillus niger ATCC 16404 after 24 to 48 hrs by paper disk diffusion assay. The assay is classed as functional. The procedure, abridged: as §1

Molecules are shown by their SMILES. Converted amounts (≈) assume the structure as drawn. “And” between values parts separate entries of the source, which are not always exact repeats. Identical values can stand only once.

The IC50 is the concentration at which inhibition is half-maximal. Lower therefore signals inhibition by little substance. In turn, `CC(=O)OC[C@@H]1C=C(OC(C)=O)C(=O)[C@@H](OCC(=O)NCc2ccccc2)O1` gave an IC50 in assay [1] of 163 µg/mL (≈ 416 µM).

Compound `CC(=O)OC[C@@H]1C=C(OC(C)=O)C(=O)[C@@H](OCC(=O)NCc2cn(Cc3ccccc3)nn2)O1` registered an IC50 in assay [1] of 10300 µg/mL (≈ 21800 µM).

As for `CCCCCCCCCCCCNC(=O)CO[C@H]1O[C@H](COC(C)=O)C=C(OC(C)=O)/C1=C\C(=O)OCC`, the inhibition zone (IZ) worked out at 12 mm in [2], 22 mm in assay [4], 20 mm in [6] and 12 mm in assay [8]. This compound also registered an IC50 in assay [1] of 76 µg/mL (≈ 141 µM). Further, the “diameter of the inhibition zone (DIZ)” value is listed as less than 12 mm in assay [3]; 22 mm in assay [4]; less than 12 mm in assay [5]; 20 mm in [6]; less than 12 mm in [7]; 12 mm in assay [8]. In addition, in [9], the “diameter of the inhibition zone (DIZ)” value is given as less than 12 mm.

Consider `O=C(CO[C@@H]1O[C@H](CO)[C@@H](O)[C@H](O)[C@H]1O)NCc1cn(Cc2ccccc2)nn1`, for which, in assay [1], the concentration for half-maximal inhibition (IC50) worked out at 426 µg/mL (≈ 1040 µM).

Regarding `CCCCCCCCCCCCNC(=O)CO[C@@H]1O[C@H](COC(C)=O)C=C(OC(C)=O)C1=O`, the inhibition zone (IZ) is > 26 mm and 33 mm in [2]; 14 mm in [3]; 14 mm in [5]; 13 mm in [6]; 14 mm in assay [7]; 18 mm in assay [8]. In assay [9], the “inhibition zone (IZ)” value is “>=26 mm”. Moreover, the IC50 in assay [1] was 45 µg/mL (≈ 95.8 µM). Besides, the “diameter of the inhibition zone (DIZ)” value is listed as 14 mm in [3]; less than 12 mm in assay [4]; 14 mm in [5]; 13 mm in [6]; 16 mm in assay [7]; 21 mm in [8]. In [9], the “diameter of the inhibition zone (DIZ)” value amounted to 40 mm.

Consider `C[C@@H]1C[C@@H]([C@H](O)CC2CC(=O)NC(=O)C2)C(=O)[C@@H](C)C1` [CYCLOHEXIMIDE], for which the inhibition zone (IZ) in assay [2] was > 26 mm and 26 mm. Also, in [9], the “diameter of the inhibition zone (DIZ)” value is on record as 43 mm and the “inhibition zone (IZ)” value is “>=26 mm”.

As for `CC(=O)OC[C@H]1O[C@H](OCC(=O)NCc2cn(Cc3ccccc3)nn2)[C@H](O)[C@@H](OC(C)=O)[C@H]1OC(C)=O`, in assay [1], the IC50 came out at 879 µg/mL (≈ 1640 µM).

Consider `C#CCNC(=O)CO[C@H]1O[C@H](COC(C)=O)C=C(OC(C)=O)/C1=C\C(=O)OCC`, for which the inhibition zone (IZ) in assay [2] is less than 12 mm; in assay [4] it was 24 mm. In addition, the IC50 in [1] amounted to 257 µg/mL (≈ 628 µM). The “diameter of the inhibition zone (DIZ)” value in assay [3] was less than 12 mm; in [4], 24 mm; in [5], less than 12 mm; in assay [6], less than 12 mm; in assay [7], less than 12 mm; in [8] it was less than 12 mm. Moreover, in assay [9], the “diameter of the inhibition zone (DIZ)” value is listed as less than 12 mm.

With `C[S+](C)[O-]` [DIMETHYL SULFOXIDE], the midpoint of inhibition in assay [1], the IC50, lay at 199 µg/mL (≈ 2550 µM).

With `O=C(N[C@H](CO)[C@H](O)c1ccc([N+](=O)[O-])cc1)C(Cl)Cl` [CHLORAMPHENICOL], the “diameter of the inhibition zone (DIZ)” value in [3] stood at 41 mm; in assay [4] it was 37 mm; in assay [5], 33 mm; in assay [6], 36 mm; in [7], 31 mm; in [8], 40 mm. Further, the “inhibition zone (IZ)” value in assay [3], in assay [4], in assay [5], in assay [6], in [7] and in [8] was “>=26 mm” throughout.

For `C[C@@H]1[C@H](O)[C@@H](C)/C=C/C=C/C=C/C=C/C=C/C=C/C=C/[C@H](O[C@@H]2O[C@H](C)[C@@H](O)[C@H](N)[C@@H]2O)C[C@@H]2O[C@](O)(C[C@@H](O)C[C@@H](O)[C@H](O)CC[C@@H](O)C[C@@H](O)CC(=O)O[C@H]1C)C[C@H](O)[C@H]2C(=O)O` [AMPHOTERICIN B], the inhibition zone (IZ) in [2] was > 26 mm and 26 mm. Moreover, in assay [9], the “diameter of the inhibition zone (DIZ)” value is on record as 22 mm and the “inhibition zone (IZ)” value was determined as 22 mm.

In the case of `C=CCCCCn1cc(CN(CC=C)C(=O)CO[C@H]2O[C@H](COCC=C)[C@H](OCC=C)[C@H](O)[C@H]2OCC=C)nn1`, in assay [1], the IC50 stood at 1190 µg/mL (≈ 2120 µM).

In assay [1], `CCOC(=O)/C=C1\C(OC(C)=O)=C[C@@H](COC(C)=O)O[C@@H]1OCC(=O)NCc1cn(Cc2ccccc2)nn1` registered an IC50 of 12000 µg/mL (≈ 22100 µM).

Take `C=CCNC(=O)CO[C@H]1O[C@H](COC(C)=O)C=C(OC(C)=O)/C1=C\C(=O)OCC`: the IC50 in assay [1] turned out to be 352 µg/mL (≈ 856 µM).

Take `CCOC(=O)/C=C1\C(OC(C)=O)=C[C@@H](COC(C)=O)O[C@@H]1OCC(=O)NCc1ccccc1`: the inhibition zone (IZ) stood at 12 mm in assay [2] and 24 mm in assay [4]. In assay [1], this compound returned an IC50 of 128 µg/mL (≈ 277 µM). Also, the “diameter of the inhibition zone (DIZ)” value in assay [3] was less than 12 mm; in [4], 24 mm; in assay [5], less than 12 mm; in assay [6], less than 12 mm; in assay [7], less than 12 mm; in assay [8], less than 12 mm. Further, the “diameter of the inhibition zone (DIZ)” value in assay [9] is less than 12 mm.

`CC(=O)OC[C@H]1O[C@@H](OCC(=O)NCc2cn(Cc3ccccc3)nn2)[C@H](O)[C@@H](OC(C)=O)[C@@H]1OC(C)=O` gave an IC50 in assay [1] of 505 µg/mL (≈ 945 µM).

On to `O=C(CO[C@H]1O[C@H](CO)[C@H](O)[C@H](O)[C@H]1O)NCc1cn(Cc2ccccc2)nn1`, for which, in assay [1], it took 617 µg/mL (≈ 1510 µM) to reach half-maximal inhibition (IC50).

For the compound `C#CCNC(=O)CO[C@H]1O[C@H](COC(C)=O)C=C(OC(C)=O)C1=O`, it took 282 µg/mL (≈ 831 µM) to reach half-maximal inhibition in [1] (IC50).

Turning to `O=C(CO[C@H]1O[C@H](CO)[C@@H](O)[C@H](O)[C@H]1O)NCc1cn(Cc2ccccc2)nn1`, the IC50 in [1] worked out at 193 µg/mL (≈ 473 µM).

In turn, `C=CCCCCn1cc(CNC(=O)CO[C@H]2O[C@H](COC(C)=O)[C@H](OC(C)=O)[C@H](OC(C)=O)[C@H]2O)nn1` yielded a 50% inhibitory concentration (IC50) in assay [1] of 63 µg/mL (≈ 120 µM).

In assay [1], `OO` [HYDROGEN PEROXIDE] had an IC50 of 2 µg/mL (≈ 58.8 µM).

For `CCCCCCCCCCCCNC(=O)CO[C@H]1O[C@H](COC(C)=O)C=C(OC(C)=O)C1=O`, the inhibition zone (IZ) in assay [2] is > 26 mm and 30 mm; in [4] it was 24 mm; in assay [5] it was 17 mm; in assay [6], 17 mm; in assay [7], “>=26 mm”; in [8], “>=26 mm”. The “inhibition zone (IZ)” value in assay [9] is 12 mm. The compound further returned an IC50 in assay [1] of 136 µg/mL (≈ 290 µM). Moreover, the “diameter of the inhibition zone (DIZ)” value is on record as less than 12 mm in [3]; 24 mm in assay [4]; 17 mm in [5]; 17 mm in assay [6]; 39 mm in [7]; 40 mm in assay [8]. The “diameter of the inhibition zone (DIZ)” value in [9] is recorded as 12 mm.

Turning to `CC(=O)OC[C@H]1O[C@H](OCC(=O)NCc2cn(Cc3ccccc3)nn2)[C@H](O)[C@@H](OC(C)=O)[C@@H]1OC(C)=O`, in [1], the half-maximal inhibitory concentration (IC50) was 69 µg/mL (≈ 129 µM).

Compound `C=CCCCCn1cc(CNC(=O)CO[C@H]2O[C@H](CO)[C@H](O)[C@H](O)[C@H]2O)nn1` showed an IC50 in assay [1] of 394 µg/mL (≈ 984 µM).

The values above are taken from ChEMBL document CHEMBL1641513, “Synthesis of sugars embodying conjugated carbonyl systems and related triazole derivatives from carboxymethyl glycoside lactones. Evaluation of their antimicrobial activity and toxicity” (Bioorg Med Chem, 2011).
